From ChEMBL document CHEMBL3785064, “Cylindrofridins A-C, Linear Cylindrocyclophane-Related Alkylresorcinols from the Cyanobacterium Cylindrospermum stagnale” (J Nat Prod, 2016) come the findings set out here.

The test system of one assay is Escherichia coli. Briefly: Antibacterial activity against Escherichia coli isolate 13 V676803 after 24 hrs. Format: functional. The settings on record: isolate 13 V676803, 24 h.
The next assay deals with Pseudomonas aeruginosa. Briefly: Antibacterial activity against Pseudomonas aeruginosa isolate 22 V143708 after 24 hrs. Format: functional. The settings on record: isolate 22 V143708, 24 h.
For another assay, the system named is Staphylococcus aureus. The assay is described as follows: Antibacterial activity against methicillin-resistant Staphylococcus aureus isolate 1 B690208 after 24 hrs. Format: functional. The settings on record: isolate 1 B690208, 24 h. The method in brief:
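MIC determined against MRSA; vancomycin and fusidic acid served as positive controls.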

In a further assay the test system is Streptococcus pneumoniae. Briefly: Antibacterial activity against Streptococcus pneumoniae ATCC 49619 after 24 hrs. Format: functional. The settings on record: ATCC 49619, 24 h.
The test system of a further assay is Klebsiella pneumoniae. The assay is described as follows: Antibacterial activity against Klebsiella pneumoniae isolate 18 B224106 after 24 hrs. Format: functional. As to conditions: isolate 18 B224106, 24 h.
In the next assay the test system is HaCaT. The assay is described as follows: Cytotoxicity against human HaCaT cells by Cell titre-blue assay. Format: cell-based. The method in brief: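 Nontumorigenic human keratinocyte HaCaT cells were tested with mitoxantrone as the positive control, and results are reported as IC50 in μM.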

≈ marks a conversion by molar mass, not a printed value.

In general, MIC refers to the lowest concentration that inhibits growth of the organism. The term IC50 denotes the concentration that inhibits the measured activity by half. A lower IC50 goes with greater potency in that assay. For `CCCCC(Cl)CCCC[C@H](C)[C@@H](OC(C)=O)c1cc(O)c([C@@H](CCCC)CCCC[C@H](C)[C@@H](OC(C)=O)c2cc(O)cc(O)c2)c(O)c1` (some centres undefined), the MIC in the assay on Escherichia coli, against Pseudomonas aeruginosa, in the assay on Staphylococcus aureus, in the assay on Streptococcus pneumoniae and with Klebsiella pneumoniae was over 71 µM in each case. This compound returned an IC50 in the assay with HaCaT of 25 µM.
Regarding `CCCCC(Cl)CCCC[C@H](C)[C@@H](O)c1cc(O)c([C@@H](CCCC)CCCC[C@H](C)[C@@H](OC(C)=O)c2cc(O)cc(O)c2)c(O)c1` (some centres undefined), the MIC with Escherichia coli, against Pseudomonas aeruginosa, in the assay with Staphylococcus aureus, against Streptococcus pneumoniae and against Klebsiella pneumoniae was over 75 µM in each case. For the same compound, the midpoint of inhibition with HaCaT, the IC50, lay at 25 µM.
Consider `CCCCC(Cl)CCCC[C@H](C)[C@@H](OC(C)=O)c1cc(O)cc(O)c1` (some centres undefined), for which the MIC was over 135 µM in the assay with Escherichia coli; over 135 µM with Pseudomonas aeruginosa; 8.6 µM (≈ 3.19 µg/mL) in the assay with Staphylococcus aureus; 17 µM (≈ 6.31 µg/mL) against Streptococcus pneumoniae; over 135 µM with Klebsiella pneumoniae. Further, 100 µM corresponded to half-maximal inhibition in the assay with HaCaT (IC50).
Consider `CCCC[C@H]1CCCC[C@H](C)[C@@H](O)c2cc(O)c(c(O)c2)[C@@H](CCCC)CCCC[C@H](C)[C@@H](OC(C)=O)c2cc(O)c1c(O)c2`, for which the MIC against Escherichia coli was over 80 µM; in the assay on Pseudomonas aeruginosa, over 80 µM; in the assay on Staphylococcus aureus, 0.1 µM (≈ 0.0627 µg/mL); against Streptococcus pneumoniae, 0.3 µM (≈ 0.188 µg/mL); in the assay with Klebsiella pneumoniae it was over 80 µM. In the assay with HaCaT, inhibition was half-maximal at 2.9 µM (IC50).
For `CCCC[C@H]1CCCC[C@H](C)[C@@H](OC(C)=O)c2cc(O)c(c(O)c2)[C@@H](CCCC)CCCC[C@H](C)[C@@H](OC(C)=O)c2cc(O)c1c(O)c2`, the MIC is over 75 µM in the assay on Escherichia coli; over 75 µM in the assay with Pseudomonas aeruginosa; 0.9 µM (≈ 0.602 µg/mL) in the assay on Staphylococcus aureus; 2.4 µM (≈ 1.61 µg/mL) in the assay with Streptococcus pneumoniae; over 75 µM against Klebsiella pneumoniae. In the assay with HaCaT, this compound displayed an IC50 of 11 µM.
As for `CN[C@@H](CC(C)C)C(=O)N[C@H]1C(=O)N[C@@H](CC(N)=O)C(=O)N[C@H]2C(=O)N[C@H]3C(=O)N[C@H](C(=O)N[C@@H](C(=O)O)c4cc(O)cc(O)c4-c4cc3ccc4O)[C@H](O)c3ccc(c(Cl)c3)Oc3cc2cc(c3O[C@H]2O[C@@H](CO)[C@H](O)[C@@H](O)[C@@H]2O[C@@H]2C[C@@](C)(N)[C@@H](O)[C@@H](C)O2)Oc2ccc(cc2Cl)[C@H]1O`, the minimum inhibitory concentration (MIC) against Streptococcus pneumoniae worked out at 3.8 µM (≈ 5.51 µg/mL).
As for `CCCC[C@H]1CCCC[C@H](C)[C@@H](O)c2cc(O)c(c(O)c2)[C@@H](CCCC)CCCC[C@H](C)[C@@H](O)c2cc(O)c1c(O)c2` [CYLINDROCYCLOPHANE A], the minimum inhibitory concentration (MIC) was over 85 µM in the assay on Escherichia coli; over 85 µM in the assay with Pseudomonas aeruginosa; 0.1 µM (≈ 0.0585 µg/mL) in the assay on Staphylococcus aureus; 0.3 µM (≈ 0.175 µg/mL) in the assay on Streptococcus pneumoniae; over 85 µM in the assay with Klebsiella pneumoniae. In addition, half-maximal inhibition in the assay with HaCaT (IC50) required 5 µM.
For the compound `CC(=O)O[C@H]1C[C@@]2(C)[C@@H](C[C@@H](O)[C@H]3[C@@]4(C)CC[C@@H](O)[C@@H](C)[C@@H]4CC[C@@]32C)/C1=C(\CCC=C(C)C)C(=O)O` [FUSIDIC ACID], the minimal inhibitory concentration (MIC) in the assay with Staphylococcus aureus amounted to 1.4 µM (≈ 0.723 µg/mL).
In the assay on HaCaT, `O=C1c2c(O)ccc(O)c2C(=O)c2c(NCCNCCO)ccc(NCCNCCO)c21` [MITOXANTRONE] had an IC50 of 3.9 µM.
